# E-selectin induc: induces E-selectin expression in human endothelial cells | HUVEC E-selectin immunofluorescence imaging; normalized: neutral wells 0, TNF-alpha wells 100 | activation, % at 7.58 µM | actives 0.37% (n = 260,000) | AID 686992;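 active = mean E-selectin-positive cell signal at least 10% of the positive control, reached in at least 60% of replicates, without over 20% cell loss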
#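 Read-out: % PE-positive cells | Test system: HUVEC | Doses: One compound dose added by pin transfer | Buffer or medium: EGM-2 over gelatin coat | Signal: Immunofluorescence imaging | Benchmarks: TNF-alpha, DMSO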
# SIRT5 inh: inhibitors of human sirtuin-5 desuccinylase | Q9NXA8 | AID 652115 | Purified SirT5, succinyl-peptide AMC, trypsin-coupled fluorescence | inhibition, % at 15 µM | actives 1.1% (n = 330,000); in the data active = inhibition above about 15%
# Target sequence (Q9NXA8 whole entry, looked up): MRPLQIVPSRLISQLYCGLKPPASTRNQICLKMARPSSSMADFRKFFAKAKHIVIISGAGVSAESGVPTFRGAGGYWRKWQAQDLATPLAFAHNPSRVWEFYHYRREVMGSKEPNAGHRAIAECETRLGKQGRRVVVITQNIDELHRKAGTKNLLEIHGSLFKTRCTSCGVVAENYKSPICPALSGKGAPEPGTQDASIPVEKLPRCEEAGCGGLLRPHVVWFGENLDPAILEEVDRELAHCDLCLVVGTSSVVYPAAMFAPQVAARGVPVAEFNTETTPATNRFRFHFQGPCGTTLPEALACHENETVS
# DENV2 CPE rescue: DENV2-induced cell death inhibition; DENV2-infected cells, cytopathic effect rescue, plate reader; CPE inhibition, % at 9.99 µM; actives 1.7% (n = 350,000); AID 651640; in the data active = CPE inhibition above about 20%, passing the limit was not always enough; tested in BHK-21 cells;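 also: 0% = median of neutral control wells and 100% = median of positive control wells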
# An asterisk follows results filed as active; ? = inconclusive; / = no result shown. Rows were chosen to be rich in hits. Some 2.8% of all compounds tested hit in one or more screens of this group.
SMILES,E-selectin induc,SIRT5 inh,DENV2 CPE rescue
Cc1ccc(S(=O)(=O)N2CCCCC2)cc1C(=O)NC1CCCCC1,/,-3,-2
O=C(C[C@H]1CC[C@H]2[C@@H](COC[C@H](O)CN2S(=O)(=O)c2ccc(Cl)cc2)O1)NCCN1CCCCC1,0,1,-4
O=C(c1ccc2c(c1)OCO2)N1CC(=O)N2[C@H](C1)[C@@H](c1ccc(C#CCC3CCCC3)cc1)[C@@H]2CO,-1,18*,9
COc1ccc(NC(=O)Nc2ccc3c(c2)C(=O)N([C@@H](C)CO)C[C@@H](C)[C@@H](CN(C)C(=O)Cc2ccccc2)OCCCC[C@H](C)O3)cc1,0,8,14
CCC(=O)Nc1ccc2c(c1)OC[C@H](C)N(C(=O)c1ccccn1)C[C@H](C)[C@H](OC)CN(C)C2=O,0,1,34*
Cc1ccc(OCC(=O)Nc2ccc(S(=O)(=O)Nc3cc(C)nc(C)n3)cc2)cc1,/,-5,17
C[C@@H]1CN([C@@H](C)CO)C(=O)c2cc(-c3ccc(C#N)cc3)cnc2O[C@H]1CN(C)C(=O)CC1CC1,0,-3,6
O=C(CN1CCOCC1)N1CCCCN2[C@H](C1)[C@H](c1ccc(-c3ccccc3)cc1)[C@@H]2CO,0,21*,4
CNC(=O)C[C@@H]1CC[C@H]2[C@@H](COc3ccc(NC(=O)Cc4cccs4)cc3C(=O)N2C)O1,0,/,-6
CCOc1cc(N2CCOCC2)c(OCC)cc1NC(=O)CN1CCN(Cc2ccc3c(c2)OCO3)CC1,0,-2,29*
C[C@@H]1CN([C@@H](C)CO)C(=O)Cc2cc(NS(=O)(=O)c3cn(C)cn3)ccc2O[C@@H]1CN(C)C(=O)Nc1ccc(F)cc1,0,-1,-6
Cc1noc(C)c1NC(=O)NCC[C@H]1CC[C@@H](NC(=O)Nc2cccc(F)c2)[C@H](CO)O1,0,-1,12
C[C@H]1CN([C@@H](C)CO)C(=O)Cc2cc(NC(=O)Cn3cnnn3)ccc2O[C@H]1CN(C)C(=O)Nc1ccc(F)cc1,-4,/,/
O=C(NC1CCN(Cc2ccccc2)CC1)c1ccc(CS(=O)c2ccc(F)cc2)o1 (centres undefined),0,-1,9
C[C@H](CO)N1C[C@H](C)[C@@H](CN(C)CC2CCCCC2)Oc2ccc(NS(=O)(=O)c3ccc(F)cc3)cc2CC1=O,0,16*,0
O=C(c1ccncc1)N1CC(=O)N2[C@H](CO)[C@@H](c3ccc(-c4ccccc4)cc3)[C@@H]2C1,0,7,11
Cc1ccc(Nc2nnc(SCC(=O)c3c(N)n(C4CC4)c(=O)[nH]c3=O)s2)cc1C,-1,-6,-2
Cc1oc(-c2cccc(Cl)c2)nc1CN(C)C1CCOC1 (centres undefined),/,-1,?
CN(C)C(=O)c1ccc(-c2ccc([C@H]3[C@@H](C#N)N(C(=O)C4CCCC4)[C@H]3CO)cc2)cc1,-1,1,22*
Cc1noc(C)c1NC(=O)N(C)C[C@H]1Oc2c(NC(=O)C3CC3)cccc2C(=O)N([C@H](C)CO)C[C@H]1C,0,0,24*
O=C(OCC(=O)N1CCCC1)c1c(Cl)ccc(Cl)c1Cl,1,-2,11
C[C@@H](NC(=O)C[C@@H]1C[C@H]2c3cc(NC(=O)c4cccnc4)ccc3O[C@H]2[C@H](CO)O1)c1ccccc1,0,0,2
O=C(O)c1ccccc1-c1ccc(/C=C/c2cc(C(F)(F)F)[nH]c(=O)n2)o1,28*,7,-3
O=C(C[C@@H]1CC[C@@H](NC(=O)c2ccccc2)[C@H](CO)O1)NCc1ccc(Oc2ccccc2)cc1,0,0,3
Cc1noc(C)c1NC(=O)N(C)C[C@@H]1Oc2ncc(C#CC3CC3)cc2C(=O)N([C@@H](C)CO)C[C@H]1C,0,-2,3
SMILES,E-selectin induc,SIRT5 inh,DENV2 CPE rescue
CC(C)Cn1c(=O)c2ccccc2n2c(CCC(=O)O)nnc12,0,-3,70*
COc1ccc(NC(=O)N(C)C[C@@H]2OCCCC[C@@H](C)Oc3ccc(NC(=O)Nc4ccc(C(F)(F)F)cc4)cc3C(=O)N([C@@H](C)CO)C[C@@H]2C)cc1,0,16*,-7
CC(C)(C)[C@H]1C=C(C(=O)N2CCN(Cc3ccc4c(c3)OCO4)CC2)O[C@@H](OCCCCO)C1,0,-9,-7
O=C(C[C@H]1CC[C@@H]2[C@H](COC[C@H](O)CN2C(=O)c2ccccc2)O1)NCCCN1CCOCC1,0,/,-1
CN1CCN(C(=O)C2=C[C@H](c3ccc(Br)cc3)C[C@H](OCc3ccc(CO)cc3)O2)CC1,/,-2,4
CCOC(=O)C1=C(C)NC(C)=C(C(=O)OCC)C1c1ccncc1,0,0,13
Cc1ccc(S(=O)(=O)Nc2ccc3c(c2)CC(=O)N([C@H](C)CO)C[C@H](C)[C@@H](CN(C)Cc2ccc(-c4ccccc4)cc2)O3)cc1,0,12,-7
C[C@H](CO)N1C[C@H](C)[C@H](CN(C)S(=O)(=O)c2ccccc2)Oc2cc(C#Cc3ccncc3)ccc2S1(=O)=O,0,4,-18
O=C1N=c2ccccc2=C1c1sc(=S)n(-c2ccc(O)cc2)c1O,2,-9,-6
O=C(NC(=S)NCCC1=CCCCC1)c1ccco1,/,-1,0
O=C(/C=C/c1ccc(Cl)cc1)NC(=S)Nc1ccc(C(=O)O)cc1,0,7,0
N#Cc1cccc(-c2ccc([C@@H]3[C@H](CO)N4CCCCN(C(=O)Nc5ccc(F)cc5)C[C@@H]34)cc2)c1,0,/,26*
O=c1ccc(-c2ccccc2)n[nH]1,/,21*,/
CO[C@@H]1CN(C)C(=O)c2cc(NS(C)(=O)=O)ccc2OC[C@@H](C)N(C(=O)C2CCC2)C[C@H]1C,0,-4,9
C[C@@H]1CN([C@@H](C)CO)C(=O)c2cc(NC(=O)Nc3cccc4ccccc34)ccc2O[C@@H](C)CCCCO[C@H]1CN(C)C(=O)CCCN(C)C,4,0,5
C/C=C/c1ccc(C2[C@H]3CNC[C@@H]2N3S(=O)(=O)c2ccccc2OC)cc1 (some centres undefined),2,-1,0
C[C@H](CO)N1C[C@H](C)[C@H](CN(C)Cc2ccc(-c3ccccc3)cc2)Oc2ccc(NC(=O)NC3CCCCC3)cc2CC1=O,1,1,22*
C[C@@H]1CN([C@H](C)CO)C(=O)c2cc(NC(=O)Cc3cn(C)c4ccccc34)ccc2O[C@@H]1CN(C)C,0,4,8
CCCNC(=O)C[C@@H]1CC[C@H]2[C@@H](COC[C@@H](O)CN2C(=O)c2ccccn2)O1,0,-2,-5
CC(=O)N(C)C[C@@H]1Oc2ncc(C#Cc3ccccc3F)cc2C(=O)N([C@H](C)CO)C[C@@H]1C,-1,-2,-4
Cc1ccc(OCCSc2nc3ccccc3n2CCC(=O)O)cc1,0,21*,-4
O=C(C[C@@H]1C[C@@H]2c3cc(NS(=O)(=O)c4ccc(F)cc4)ccc3O[C@@H]2[C@H](CO)O1)NCCc1ccccc1,0,-1,58*
C/C(=N\Nc1ncc(Cl)cc1Cl)c1ccc2c(c1)OCO2,/,25*,2

# Source: PubChem
